This is an account of results in ChEMBL document CHEMBL2424622, “Development of amino-pyrimidine inhibitors of c-Jun N-terminal kinase (JNK): kinase profiling guided optimization of a 1,2,3-benzotriazole lead” (Bioorg Med Chem Lett, 2013).

Molecules are shown by their SMILES.

Experiment [1] addresses Protein-tyrosine kinase 2-beta (Homo sapiens) (UniProt Q14289). Nature of the experiment: Competitive binding affinity to PTK2B (unknown origin) at 10 uM in presence of ATP relative to control. Put shortly:
(§1)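 In vitro ATP-site competition binding assay across a diverse panel of 128 kinases, with compound tested at a single concentration. Kinase selectivity scores (S15) were calculated from the panel profiles.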

Experiment [2] addresses Mitogen-activated protein kinase 10 (Homo sapiens, UniProt P53779). Nature of the experiment: Competitive binding affinity to JNK3 (unknown origin) at 10 uM in presence of ATP relative to control. Put shortly:
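In vitro ATP-site competition binding assay across a diverse panel of 128 kinases, with each compound tested at a single concentration. Kinase binding is expressed relative to control.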

Experiment [3] has as its target T1, Cytoplasmic tyrosine-protein kinase BMX (Homo sapiens) (UniProt P51813).
T1 sequence (whole entry): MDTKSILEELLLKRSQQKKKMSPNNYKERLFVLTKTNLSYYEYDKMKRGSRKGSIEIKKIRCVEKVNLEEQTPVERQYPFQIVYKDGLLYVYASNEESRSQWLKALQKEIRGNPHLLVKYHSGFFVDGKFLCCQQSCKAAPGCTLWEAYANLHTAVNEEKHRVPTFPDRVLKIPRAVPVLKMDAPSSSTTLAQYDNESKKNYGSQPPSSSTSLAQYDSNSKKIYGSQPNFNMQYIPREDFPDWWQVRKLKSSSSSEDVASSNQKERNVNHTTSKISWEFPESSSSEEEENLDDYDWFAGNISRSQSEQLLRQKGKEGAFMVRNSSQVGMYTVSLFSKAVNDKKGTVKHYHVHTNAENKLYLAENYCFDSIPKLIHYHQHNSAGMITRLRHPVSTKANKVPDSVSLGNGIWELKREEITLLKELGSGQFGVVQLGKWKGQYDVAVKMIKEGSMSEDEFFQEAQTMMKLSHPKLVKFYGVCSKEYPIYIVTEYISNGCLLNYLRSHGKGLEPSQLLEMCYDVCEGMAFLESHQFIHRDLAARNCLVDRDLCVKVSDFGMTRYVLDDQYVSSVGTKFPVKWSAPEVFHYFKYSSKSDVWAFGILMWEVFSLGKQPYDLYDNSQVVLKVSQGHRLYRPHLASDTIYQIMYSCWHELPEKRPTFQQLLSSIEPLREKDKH
Nature of the experiment: Competitive binding affinity to BMX (unknown origin) at 10 uM in presence of ATP relative to control.

In experiment [4] the target is Phosphorylase b kinase gamma catalytic chain, skeletal muscle/heart isoform (Homo sapiens) (UniProt Q16816). Nature of the experiment: Competitive binding affinity to PHKG1 (unknown origin) at 10 uM in presence of ATP relative to control. In a few lines: as §1
Experiment [5] concerns the target Serine/threonine-protein kinase Nek6 (Homo sapiens) (UniProt Q9HC98). Nature of the experiment: Competitive binding affinity to NEK6 (unknown origin) at 10 uM in presence of ATP relative to control. In a few lines:
as §1

The target in experiment [6] is Calcium/calmodulin-dependent protein kinase type II subunit gamma (Homo sapiens) (UniProt Q13555). Nature of the experiment: Competitive binding affinity to CAMK2G (unknown origin) at 10 uM in presence of ATP relative to control.
For experiment [7], the target named is Tyrosine-protein kinase SYK (Homo sapiens) (UniProt P43405). The experiment is described as follows: Competitive binding affinity to SYK (unknown origin) at 10 uM in presence of ATP relative to control. Put shortly: as §1
The target of experiment [8] is Tyrosine-protein kinase HCK (Homo sapiens) (UniProt P08631). The experiment is described as follows: Competitive binding affinity to HCK (unknown origin) at 10 uM in presence of ATP relative to control. In a few lines: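 In vitro ATP-site competition binding assay, part of profiling against a diverse panel of 128 kinases. Each compound was tested at a single concentration of 10 µM. Kinome selectivity was summarized as S15 selectivity scores.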

Experiment [9] concerns the target Serine/threonine-protein kinase PAK 1 (Homo sapiens) (UniProt Q13153). Nature of the experiment: Competitive binding affinity to PAK1 (unknown origin) at 10 uM in presence of ATP relative to control. In a few lines: as §1
Experiment [10] has as its target Casein kinase II subunit alpha (Homo sapiens) (UniProt P68400). Nature of the experiment: Competitive binding affinity to CSNK2A1 (unknown origin) at 10 uM in presence of ATP relative to control.
In experiment [11] the target is MAP kinase-interacting serine/threonine-protein kinase 2 (Homo sapiens) (UniProt Q9HBH9). Nature of the experiment: Competitive binding affinity to MKNK2 (unknown origin) at 10 uM in presence of ATP relative to control. Put shortly: as §1
Experiment [12] concerns the target T2, Serine/threonine-protein kinase Nek9 (Homo sapiens) (UniProt Q8TD19).
T2 sequence (whole entry): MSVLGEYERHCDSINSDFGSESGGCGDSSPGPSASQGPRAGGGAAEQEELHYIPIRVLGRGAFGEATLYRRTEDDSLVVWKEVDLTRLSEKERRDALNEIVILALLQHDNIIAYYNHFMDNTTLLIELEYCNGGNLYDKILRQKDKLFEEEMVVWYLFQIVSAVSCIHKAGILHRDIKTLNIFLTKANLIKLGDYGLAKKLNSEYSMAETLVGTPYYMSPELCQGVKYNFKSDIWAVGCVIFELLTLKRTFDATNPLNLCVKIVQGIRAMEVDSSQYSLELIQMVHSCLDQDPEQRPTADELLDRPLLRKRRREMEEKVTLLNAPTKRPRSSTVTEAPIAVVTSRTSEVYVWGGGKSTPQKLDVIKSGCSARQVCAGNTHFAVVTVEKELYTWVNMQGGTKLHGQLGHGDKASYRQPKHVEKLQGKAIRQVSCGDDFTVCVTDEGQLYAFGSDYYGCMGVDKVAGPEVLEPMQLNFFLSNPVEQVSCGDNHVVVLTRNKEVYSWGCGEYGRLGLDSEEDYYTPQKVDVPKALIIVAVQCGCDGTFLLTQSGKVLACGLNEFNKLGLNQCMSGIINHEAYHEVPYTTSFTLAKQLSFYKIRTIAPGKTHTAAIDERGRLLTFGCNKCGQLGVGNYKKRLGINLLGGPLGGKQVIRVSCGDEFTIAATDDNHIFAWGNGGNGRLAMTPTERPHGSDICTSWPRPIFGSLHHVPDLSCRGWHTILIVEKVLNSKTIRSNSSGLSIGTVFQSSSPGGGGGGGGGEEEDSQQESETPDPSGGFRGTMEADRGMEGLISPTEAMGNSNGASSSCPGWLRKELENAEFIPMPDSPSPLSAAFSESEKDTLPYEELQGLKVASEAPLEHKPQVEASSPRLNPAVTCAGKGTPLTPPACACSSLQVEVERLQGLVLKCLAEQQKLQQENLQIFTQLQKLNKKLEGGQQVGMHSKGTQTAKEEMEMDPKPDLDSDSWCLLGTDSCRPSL
Nature of the experiment: Competitive binding affinity to NEK9 (unknown origin) at 10 uM in presence of ATP relative to control. Put shortly: as §1

For experiment [13], the target named is Casein kinase I isoform gamma-2 (Homo sapiens) (UniProt P78368). Nature of the experiment: Competitive binding affinity to CSNK1G2 (unknown origin) at 10 uM in presence of ATP relative to control.

Chain of Casein kinase II subunit alpha (Homo sapiens) (P68400 whole entry, looked up): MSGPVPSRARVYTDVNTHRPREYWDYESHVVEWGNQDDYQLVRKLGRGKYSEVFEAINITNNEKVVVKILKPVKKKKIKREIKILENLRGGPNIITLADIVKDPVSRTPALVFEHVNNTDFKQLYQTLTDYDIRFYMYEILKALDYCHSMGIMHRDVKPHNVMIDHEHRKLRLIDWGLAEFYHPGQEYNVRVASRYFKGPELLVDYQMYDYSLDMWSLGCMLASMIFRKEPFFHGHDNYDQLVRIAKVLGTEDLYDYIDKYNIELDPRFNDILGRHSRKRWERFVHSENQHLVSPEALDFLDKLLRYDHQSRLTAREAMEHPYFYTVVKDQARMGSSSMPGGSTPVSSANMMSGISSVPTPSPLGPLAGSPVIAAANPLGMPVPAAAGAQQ
Chain of MAP kinase-interacting serine/threonine-protein kinase 2 (Homo sapiens) (Q9HBH9 whole entry, looked up): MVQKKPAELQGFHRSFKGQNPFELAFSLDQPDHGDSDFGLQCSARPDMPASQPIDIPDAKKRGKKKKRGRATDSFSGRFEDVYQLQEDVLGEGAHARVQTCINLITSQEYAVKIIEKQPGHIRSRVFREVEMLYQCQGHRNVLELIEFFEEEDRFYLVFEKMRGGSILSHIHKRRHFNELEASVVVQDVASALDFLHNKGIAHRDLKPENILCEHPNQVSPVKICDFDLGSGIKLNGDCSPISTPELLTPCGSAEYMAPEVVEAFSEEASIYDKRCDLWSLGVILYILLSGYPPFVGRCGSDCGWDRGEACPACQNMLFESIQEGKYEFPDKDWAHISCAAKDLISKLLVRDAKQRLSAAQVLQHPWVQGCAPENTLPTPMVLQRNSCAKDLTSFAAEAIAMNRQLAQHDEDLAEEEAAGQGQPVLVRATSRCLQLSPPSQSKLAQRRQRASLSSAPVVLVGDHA
Chain of Mitogen-activated protein kinase 10 (P53779 whole entry): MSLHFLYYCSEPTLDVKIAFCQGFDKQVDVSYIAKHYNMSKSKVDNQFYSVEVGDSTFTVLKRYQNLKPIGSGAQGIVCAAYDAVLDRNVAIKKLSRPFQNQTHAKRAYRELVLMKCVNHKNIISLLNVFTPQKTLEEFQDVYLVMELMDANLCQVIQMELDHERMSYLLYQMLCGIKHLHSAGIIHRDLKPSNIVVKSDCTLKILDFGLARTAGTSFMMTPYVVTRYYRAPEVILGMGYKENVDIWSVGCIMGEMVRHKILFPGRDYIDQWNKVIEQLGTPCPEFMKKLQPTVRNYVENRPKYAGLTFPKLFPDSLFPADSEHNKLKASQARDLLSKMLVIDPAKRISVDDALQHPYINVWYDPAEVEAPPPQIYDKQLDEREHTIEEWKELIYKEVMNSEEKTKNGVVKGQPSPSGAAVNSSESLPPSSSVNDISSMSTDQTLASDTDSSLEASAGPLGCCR
Chain of Serine/threonine-protein kinase Nek6 (Homo sapiens) (Q9HC98 whole entry): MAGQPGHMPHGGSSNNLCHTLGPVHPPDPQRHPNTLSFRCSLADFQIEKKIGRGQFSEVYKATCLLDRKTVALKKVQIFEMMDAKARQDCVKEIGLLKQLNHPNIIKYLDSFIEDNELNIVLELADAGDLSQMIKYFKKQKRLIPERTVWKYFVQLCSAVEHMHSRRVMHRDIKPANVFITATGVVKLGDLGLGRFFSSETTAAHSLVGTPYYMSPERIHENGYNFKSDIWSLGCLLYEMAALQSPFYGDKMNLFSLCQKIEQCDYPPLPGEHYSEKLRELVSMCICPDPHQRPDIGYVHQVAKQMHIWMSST
Chain of Tyrosine-protein kinase HCK (Homo sapiens) (P08631 2-526 limits assumed): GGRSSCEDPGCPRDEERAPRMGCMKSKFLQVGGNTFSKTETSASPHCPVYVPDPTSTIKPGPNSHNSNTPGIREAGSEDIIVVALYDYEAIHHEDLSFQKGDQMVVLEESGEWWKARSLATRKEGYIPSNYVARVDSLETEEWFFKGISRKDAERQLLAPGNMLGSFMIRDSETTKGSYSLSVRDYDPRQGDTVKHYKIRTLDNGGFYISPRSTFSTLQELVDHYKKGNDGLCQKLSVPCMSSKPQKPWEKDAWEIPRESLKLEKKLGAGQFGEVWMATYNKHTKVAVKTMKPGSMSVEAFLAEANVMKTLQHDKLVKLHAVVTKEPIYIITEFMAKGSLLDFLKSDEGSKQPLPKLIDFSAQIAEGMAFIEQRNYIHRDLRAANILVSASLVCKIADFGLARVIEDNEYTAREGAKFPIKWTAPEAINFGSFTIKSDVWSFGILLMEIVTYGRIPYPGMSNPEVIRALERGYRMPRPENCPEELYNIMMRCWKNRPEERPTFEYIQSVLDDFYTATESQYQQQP
Chain of Serine/threonine-protein kinase PAK 1 (Homo sapiens) (Q13153 whole entry): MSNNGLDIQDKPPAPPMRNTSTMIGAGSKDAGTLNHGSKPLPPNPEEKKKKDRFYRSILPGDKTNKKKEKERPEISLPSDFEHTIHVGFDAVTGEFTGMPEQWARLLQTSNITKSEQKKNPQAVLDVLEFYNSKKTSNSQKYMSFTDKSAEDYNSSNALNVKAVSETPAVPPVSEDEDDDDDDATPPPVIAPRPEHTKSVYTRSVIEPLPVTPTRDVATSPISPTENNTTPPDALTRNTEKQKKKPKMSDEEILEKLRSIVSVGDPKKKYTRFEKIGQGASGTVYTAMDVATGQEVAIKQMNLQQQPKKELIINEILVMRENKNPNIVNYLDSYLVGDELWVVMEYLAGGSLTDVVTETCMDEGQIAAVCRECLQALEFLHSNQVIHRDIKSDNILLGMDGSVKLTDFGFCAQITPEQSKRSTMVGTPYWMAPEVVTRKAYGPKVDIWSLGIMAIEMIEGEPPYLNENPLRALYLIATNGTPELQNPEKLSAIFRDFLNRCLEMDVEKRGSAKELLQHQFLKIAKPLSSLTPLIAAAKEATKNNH
Chain of Protein-tyrosine kinase 2-beta (Homo sapiens) (Q14289 whole entry, looked up): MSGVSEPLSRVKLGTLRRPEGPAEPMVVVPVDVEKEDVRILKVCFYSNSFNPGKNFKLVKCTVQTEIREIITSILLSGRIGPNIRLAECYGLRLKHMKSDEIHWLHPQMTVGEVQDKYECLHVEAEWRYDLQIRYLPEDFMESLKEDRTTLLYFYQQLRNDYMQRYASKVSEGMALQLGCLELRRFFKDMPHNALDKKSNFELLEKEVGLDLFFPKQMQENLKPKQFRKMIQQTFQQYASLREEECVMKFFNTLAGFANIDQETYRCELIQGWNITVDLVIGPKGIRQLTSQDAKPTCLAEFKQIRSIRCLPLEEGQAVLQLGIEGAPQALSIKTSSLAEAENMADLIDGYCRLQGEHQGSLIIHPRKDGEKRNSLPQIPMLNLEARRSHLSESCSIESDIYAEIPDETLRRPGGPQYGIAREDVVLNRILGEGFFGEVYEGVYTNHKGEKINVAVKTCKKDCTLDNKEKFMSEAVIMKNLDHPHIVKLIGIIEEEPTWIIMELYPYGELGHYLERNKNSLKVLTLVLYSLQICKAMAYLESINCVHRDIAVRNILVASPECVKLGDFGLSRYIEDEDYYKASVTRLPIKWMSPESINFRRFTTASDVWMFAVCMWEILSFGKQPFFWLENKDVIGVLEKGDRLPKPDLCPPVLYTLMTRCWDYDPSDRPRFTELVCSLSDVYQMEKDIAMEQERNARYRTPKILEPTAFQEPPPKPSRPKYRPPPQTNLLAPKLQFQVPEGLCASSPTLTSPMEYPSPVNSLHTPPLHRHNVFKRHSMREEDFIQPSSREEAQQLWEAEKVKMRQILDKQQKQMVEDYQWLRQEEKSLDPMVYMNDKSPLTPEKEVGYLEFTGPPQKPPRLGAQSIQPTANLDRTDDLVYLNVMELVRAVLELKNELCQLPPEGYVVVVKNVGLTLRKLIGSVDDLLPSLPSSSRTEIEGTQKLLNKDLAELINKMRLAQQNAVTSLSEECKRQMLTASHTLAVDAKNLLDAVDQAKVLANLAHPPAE
Chain of Calcium/calmodulin-dependent protein kinase type II subunit gamma (Homo sapiens) (Q13555 whole entry): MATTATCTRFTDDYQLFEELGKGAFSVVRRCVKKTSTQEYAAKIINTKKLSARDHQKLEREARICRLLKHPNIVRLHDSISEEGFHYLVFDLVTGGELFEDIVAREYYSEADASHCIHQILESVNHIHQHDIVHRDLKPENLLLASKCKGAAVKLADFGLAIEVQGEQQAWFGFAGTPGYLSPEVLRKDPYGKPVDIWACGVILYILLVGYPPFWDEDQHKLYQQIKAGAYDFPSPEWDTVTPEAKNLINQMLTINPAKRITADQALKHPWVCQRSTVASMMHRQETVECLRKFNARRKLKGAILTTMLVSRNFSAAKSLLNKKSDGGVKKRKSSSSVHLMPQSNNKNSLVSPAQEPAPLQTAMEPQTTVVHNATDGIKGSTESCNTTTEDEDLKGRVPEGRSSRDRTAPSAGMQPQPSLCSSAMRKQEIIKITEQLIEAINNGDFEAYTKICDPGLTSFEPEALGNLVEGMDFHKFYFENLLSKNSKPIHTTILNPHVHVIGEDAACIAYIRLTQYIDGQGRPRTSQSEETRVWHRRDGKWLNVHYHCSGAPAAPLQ
Chain of Phosphorylase b kinase gamma catalytic chain, skeletal muscle/heart isoform (Homo sapiens) (Q16816 whole entry, looked up, canonical isoform): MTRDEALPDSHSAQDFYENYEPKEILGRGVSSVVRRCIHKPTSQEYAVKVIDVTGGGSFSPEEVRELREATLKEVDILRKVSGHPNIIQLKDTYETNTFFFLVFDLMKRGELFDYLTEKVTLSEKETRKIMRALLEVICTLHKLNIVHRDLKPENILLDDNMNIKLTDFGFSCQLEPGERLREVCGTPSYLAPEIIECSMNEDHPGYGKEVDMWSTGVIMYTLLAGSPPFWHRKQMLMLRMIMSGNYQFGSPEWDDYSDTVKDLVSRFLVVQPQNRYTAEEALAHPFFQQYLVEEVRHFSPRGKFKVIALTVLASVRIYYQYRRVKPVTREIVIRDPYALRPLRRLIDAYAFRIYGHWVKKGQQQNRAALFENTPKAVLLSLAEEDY

The inhibition is the drop in the measured response relative to a control, in per cent. Regarding `O[C@H]1CC[C@H](Nc2nccc(-c3n[nH]c4ccccc34)n2)CC1`, the inhibition in [1] was 77%; in experiment [2] it was 100%; in experiment [3] it was below 50%; in [4] it was 77%; in experiment [5], 77%; in [6], 88%. In addition, the inhibition in experiment [7] was 69%; in experiment [8], 66%; in experiment [9] it was 68%; in experiment [10] it was 98%; in [11] it was 87%; in [12] it was below 50%. Besides, the inhibition in [13] was found to be 74%.
With `O[C@H]1CC[C@H](Nc2nccc(-n3ccc4ccccc43)n2)CC1`, the inhibition in [1] is below 50%; in [2], 100%; in experiment [3] it was below 50%; in experiment [4], below 50%; in experiment [5] it was below 50%; in [6], 67%. In addition, the inhibition in [7], in experiment [8], in [9], in experiment [10], in [11] and in [12] was below 50% in each case. Also, in experiment [13], the inhibition was below 50%.
For the compound `O[C@H]1CC[C@H](Nc2nccc(-n3ncc4ccccc43)n2)CC1`, the inhibition was below 50% in [1]; 100% in experiment [2]; below 50% in experiment [3]; below 50% in [4]; below 50% in experiment [5]; 80% in [6]. In addition, the inhibition in experiment [7] is below 50%; in experiment [8], below 50%; in [9], below 50%; in [10], 87%; in experiment [11], 75%; in experiment [12] it was below 50%. For the same compound, the inhibition in [13] is below 50%.
In the case of `O[C@H]1CC[C@H](Nc2nccc(-n3nnc4ccccc43)n2)CC1`, the inhibition is below 50% in [1]; 100% in experiment [2]; below 50% in [3]; below 50% in experiment [4]; 73% in experiment [5]; 69% in [6]. The inhibition in experiment [7] was below 50%; in experiment [8], below 50%; in [9], below 50%; in [10], 80%; in [11], 86%; in experiment [12] it was 81%. In experiment [13], the inhibition was found to be 50%.
As for `O=C([C@H]1CC[C@H](Nc2nccc(-n3nnc4ccccc43)n2)CC1)N1CCOCC1`, the inhibition was below 50% in [1]; 100% in experiment [2]; below 50% in experiment [3]; below 50% in experiment [4]; 66% in experiment [5]; below 50% in experiment [6]. In addition, the inhibition in experiment [7] is below 50%; in experiment [8], below 50%; in experiment [9], below 50%; in [10] it was 71%; in experiment [11], 97%; in experiment [12], below 50%. The inhibition in experiment [13] was found to be 76%.
Regarding `CS(=O)(=O)CCCOc1cccc2c1ccn2-c1ccnc(N[C@H]2CC[C@H](C(=O)N3CCC(O)CC3)CC2)n1`, the inhibition in [2] was above 85%.
Regarding `N[C@H]1CC[C@H](Nc2nccc(-n3nnc4ccccc43)n2)CC1`, the inhibition is below 50% in experiment [1]; 100% in [2]; below 50% in experiment [3]; 93% in experiment [4]; below 50% in [5]; below 50% in experiment [6]. Also, the inhibition was below 50% in [7]; 78% in [8]; below 50% in experiment [9]; 99% in experiment [10]; 100% in experiment [11]; below 50% in [12]. The inhibition in [13] was 100%.
